Test results: the EternaBench riboswitch data

System: MS2 coat protein
Test: apparent Kd, MS2 coat protein; higher = weaker binding; RNA-MaP array; FMN 200 µM where present
How it was run: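 On Illumina sequencing-chip clusters, designs were transcribed by stalled E. coli RNA polymerase and titrated with SNAP-549-labelled MS2 coat protein (0.7 or 1.5 nM, doubling to 3 µM), without and then with constant ligand, in 100 mM Tris-HCl pH 7.5, 80 mM KCl, 4 mM MgCl2, BSA, DTT, yeast tRNA and Tween-20. Apparent Kd is the median of filtered per-cluster curve fits to green signal normalised to red-channel RNA signal and control-cluster median Fmax.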

[1] = designed as: ON switch for flavin mononucleotide, no ligand
[2] = ligand present: flavin mononucleotide, designed as: ON switch for flavin mononucleotide
[3] = designed as: OFF switch for flavin mononucleotide, no ligand
[4] = ligand present: flavin mononucleotide, designed as: OFF switch for flavin mononucleotide

Sequence	apparent Kd [1] [nM]	apparent Kd [2] [nM]	apparent Kd [3] [nM]	apparent Kd [4] [nM]
GCGUAUAUAAGAUUUAUUAAACAGUCAGAAGGUGAUAAUACGACAUGAGGAUCACCCAUGUAAUUCAAGGAUAUGAUCAUACGC	98.5	27.2	–	–
UUACUGUAAUAGAAGGGUAUUUGGGUUUUACAUGAGGAUCACCCAUGUUUUAUAGGAUAUGUUUAUAGUUUUUAAUCAAGUUUA	–	–	91.1	68.7
AAAGUUGGUAGGCCCUCGGAACAUGAGGAUCACCCAUGUAAGGAGGAUAUGCCCGGUACCCGCUGGCAGAAGGCCUUAUAAGAC	–	–	6.74	42.5
GCUGUCGCGUGAGGAUAUGGUCUGCAGUGCUGACCAGAAGGCAUGUCGAUAGACAUGAGGAUCACCCAUGUGGUUAGGGCGGCU	804	351	–	–
AACCUACAUGAGGAUCACCCAUGUAAGGAUAUGGCAUGAUUUGCGUCAGCCCGUUAAGUUAGAAGGUGCGUCGG	–	–	14.8	16
AAGAUGUCAGGAUAUGCUGCUCGUCACUUGCGUGAUGAGUAGCAGAAGGGACAUGAGGAUCACCCAUGUAAAGA	–	–	154	244
CUCAUGUCAGGAUAUCGUGCAGCUACCGAAAGGUAGCUGCACGAGAAGGGACAUGAGGAUCACCCAUGUAUGAA	–	–	22.2	18.4
CGCAAGUCAGGAUAUUCGACUGGUAAAUCAGUGGAUCAGUAGGAGAAGGGACAUGAGGAUCACCCAUGUUUGUA	–	–	27.8	30
CGCUCAAGAGAGAAGGAUAGAGUCAGAAGGCGUUACAUGAGGAUCACCCAUGUUUUGUAUAGUAACGAGGAUAUGAAAUGAGCG	–	–	19.7	15
AAAAAACAUGAGGAUCACCCAUGUCCUCGGACGUGAGGAUAUGUACAGACUUCGGUCUGUACAGAAGGCAUGUCAA	408	604	–	–
UUGGACGUCGUAGGAUAUGUAGGAUAUUCCUACAUGAGGAUCACCCAUGUUAACAUGGAAGAAGGACAGAAGGACGAUGUCCAU	326	4.76	–	–
AAUAAUUAUUAAGGAUAUGGGUUGAUAACAUGAGGAUCACCCAUGUUAAAUAAGCCGAGAGGCUACUAGAAGGAUAUAUAUAUU	1050	435	–	–
CACCGACCCUAUGUGUUCUAAACAUGAGGAUCACCCAUGUAUAGAAGGGUCUUCGCGAAACGCAGACAGGAUAUGUACAGGAGU	–	–	7.23	13.6
GGCAGAUGAGGAUAUACGUGCAAUCAGUGAUCCAGCCAUUAACAUGAGGAUCACCCAUGUAGAAGGCGUUUUCU	–	–	115	195
UAAAUGUGAGGAUAUUCGAAUAACACGGAGACGUGUUGUUCGGAGAAGGCACAUGAGGAUCACCCAUGUUCCUU	–	–	22.7	219
GACUUGGCUACAUGAGGAUCACCCAUGUUUGACUGGAUCAAUUAGGAUAUAGUGAUAUGCAACAAUUAGAAGGGAUGUUUACGG	56.6	45.2	–	–
CGCUACGUUUCGUAGCAGUGUCAUCGAGAAGGCCCUGACAUGAGGAUCACCCAUGUUGUUACAUGGGAGGAUAUCGAUGAUACG	13	5.4	–	–
UGUUUUCAUGUAGGAUAUGCUUGUCGUAGAUACGCAGAAGGACAUGAGGAUCACCCAUGUUAAUGCUACAGAUUUUAGUUUCUU	–	–	19.5	102
UUUUAACAUGAGGAUCACCCAUGUGAGGAUAUCGAAAUUUAUAUUAAUAUUAAUUUAUCGAGAAGGCACAUUUU	–	–	107	133
AUGACUUAUGUAGGAUAUGCAUAGAGUUGCUAUGCAGAAGGACAUGAGGAUCACCCAUGUAUGUAUACCUUACAAAACUAGCAU	–	–	9.07	54
GUCAGCUCGUGAGGAUAUACAUGUGCUGGAAACAGCAUUAAAUAAUUCACAUGAGGAUCACCCAUGUAGAAGGCACGAGCUGAU	–	–	16.8	33.8
UGUUGUAAUACAGGAUAUCUAUUAUUUUUAUUUAGAGAAGGGUAAUCACAUGAGGAUCACCCAUGUAUAUACGAGGAAGAAGAG	186	182	–	–
GGGCCGGUGGAGAAGGAGCUUGCGAAACGCAUGCUAGGAUAUCCACAUGAGGAUCACCCAUGUGGGAAUAUCUGAUUUUCGCAG	–	–	4.36	4.84
AUAGCUCCCUAGAAGGGCCAACGACAAUUGCAUCACGUAGUUGGCGUAGGUAGGAUAUGGGACAUGAGGAUCACCCAUGUGUAG	27	16.1	–	–
AGAAAUUAGUGAGGAUAUGCAUAAUUUGUAGCUGCAGAAGGCACGGACCACAAGACAUGAGGAUCACCCAUGUGGUAUUUAGAU	–	–	26.8	28
AGUGUCAUCGAGAAGGCCUCAUGACAUGAGGAUCACCCAUGUUAGCAUGGGAGGAUAUCGAUGAUACAGCUACGUUUCGUAGCA	170	51.4	–	–
UAUGUGACACAGAAGGCCAGUCACAUGAGGAUCACCCAUGUAGUAAAGUGGAGGAUAUGUGUGCCUAGCAACUUACUAGCAAGA	107	9.61	–	–
UGAACUCAUGUAGGAUAUGCAUGGCGAAGCUACGCAGAAGGACAUGAGGAUCACCCAUGUUCUAGCGUCUGAGUACAGAUGCAA	–	–	148	118

Sequence	apparent Kd [1] [nM]	apparent Kd [2] [nM]	apparent Kd [3] [nM]	apparent Kd [4] [nM]
AAAUCUCAGAUAGGAUAUAUAGGAUAACUUAAGACCUAACAUGAGGAUCACCCAUGUGAUUAUUCGUAGAAGGAUCAUUGACCC	166	175	–	–
ACAUGAGGAUCACCCAUGUUUAUUGGGUACUAUACUAUCAGCAAGGAUAUGCAAAUUUUUUUUACGCAGAAGGUGCAGGAACCU	–	–	523	334
UUAUUUUAAUGAGGAUAUAUACAACAUGAGGAUCACCCAUGUACCCAUGUAGUAGAAGGCAUAAUUUUUGAUAAUAACAUAACU	49.5	31.6	–	–
GUAGCAAUCGGAGGAUAUUCAUGAUACAUGAGGAUCACCCAUGUUAAUAUGGGAGAAGGCCGAUUGCUACAAGAGCGAAAGCUC	47.9	8.05	–	–
CGAUAAUAUAGUUAUCCGUAGCGAACAUGAGGAUCACCCAUGUAGGAUAUGUUACUAAACUAGUAACAGAAGGGCAUGAGUCUU	–	–	32.1	74.5
UUUGAAUUGCAAGGAUAUCUUAUUUAGAUUUUAAGAGAAGGUGCUUUAUAGUUACAUGAGGAUCACCCAUGUAUUUCUUUUUAU	25.5	17.7	–	–
AAGCGAGGGACAGGAUAUGCGGCGGAACUCGCCGCAGAAGGGUCGACAUGAGGAUCACCCAUGUCCUUACGCUCCAAGUAGUGG	131	425	–	–
GAUAGGACAGAGAAGGACAUAGCUAGAGAUACUAGCAUACGAACCUUUACAUGAGGAUCACCCAUGUAGGAUAUCUGUCCUAUC	–	–	5.43	6.78
ACAAAUGGAGGAUAUACAUGAGGAUCACCCAUGUUUAUCCUACAUAUGUGAUAAUCAUGUAGAAGGCCAUUUGA	–	–	24.7	15.9
ACAUACAUUCGAGGAUAUCGGUGAACAUAUUAACGAGAAGGCGAUAUAAUUUUUAAUCUUAUAAACAUGAGGAUCACCCAUGUA	21.9	20.2	–	–
GCACUUAAAAUUGAACCGUUUCGAACAUGAGGAUCACCCAUGUAGGAUAUGCUAAAAGUUGUGAUGCAGAAGGACAAUAAGUGC	–	–	6.82	6.67
UGGUUGCGAGUAGGAUAUGGUGUUUUUGUUUGGUUAGAAGGGUUCGUGAUUGUGACAUGAGGAUCACCCAUGUGUGUUGUUGUU	63.6	70.5	–	–
CAAUCACCCUCAUGUACCUGAGGACAUGAGGAUCACCCAUGUAAGGAUAUAGCCAUUAAAUCUAACUAGAAGGUAUAAAUAACC	–	–	1010	523
AAAACUCAGAUAGGAUAUAUAGGAUAACUUAAGACCUAACAUGAGGAUCACCCAUGUGAUUAUUCGUAGAAGGAUCAUUGAACC	240	238	–	–
AAAACAUGAGGAUCACCCAUGUAAAGAACGGUUAAUAGAUGUGAGGAUAUACUAGAAUUUAGGUAGUAGAAGGCACUGGGUACA	21.7	23.4	–	–
GCAUUUGAGCAGGAUAUAGCCUGAACAUAAUGGUUAGAAGGGCUCACAUGAGGAUCACCCAUGUGGUGUCCUAA	–	–	12.8	36
GUCUGGCUAGGAUAUACAGUGUCCACGAGUUAGUUGCUCUAACAUGAGGAUCACCCAUGUAGAAGGAGCGAGAA	–	–	20.5	63.7
GCACGGCAUGUAGGAUAUCGAGCGCCGGGCGCUCGAGAAGGACAUGAGGAUCACCCAUGUACUCUCAGUGAGAGAGUGCUGUGC	–	–	18.7	31.8
AAUGGGCAGCAGAAGGCAUGUCUACGGACAUGAGGAUCACCCAUGUAGUAAAGCCGAAAGGCGCAUGAGGAUAUGCUGCCCUAA	–	8.23	–	–
GCGUCAGAAUUAAUUGUGUCAUACAGAAGGCAAUAUUAAGGUUAAGACAUGAGGAUCACCCAUGUUGAGGAUAUGUAGUGACGC	–	–	10.5	18.6
AAACACAGACAUGAGGAUCACCCAUGUUAUGAAGAUACUGGGAGAAGGGCGAUUGCAAAGCAAUCGCAGGAUAUUCGUAUUGUG	31.2	11	–	–
GAGAUCAUCACAGGAUAUGCAUUCCAUAAGUGGGCAGAAGGGUGAGAUUCAAGUGGACAUGAGGAUCACCCAUGUAUACUGCCU	33.1	17.3	–	–
GUGCACACUCGAGGAUAUCGGAGUUUUUUUCUUCGAGAAGGCGAUUCGUGCCGUGUUAUUUUGGACAUGAGGAUCACCCAUGUG	79.9	34.4	–	–
CAAAGUUGGUAAGGAUAUCCCACAUUAUUCUGGCCCGUGCAAGCUACAUGAGGAUCACCCAUGUGGGAGAAGGUGCGUUAAAGA	–	–	22	33.7
UAUUUUUAUGUAAGGAUAUGGGUUUGGUUGCGGGCUUAGAAGGUACAUGAGGAUCACCCAUGUAUAAUGUGCGU	–	–	29.6	30.5
UAUUAGUAAGGAUAUGAGACGUAGGACUUCGGUCCUACGUCUCAGAAGGUACAUGAGGAUCACCCAUGUUUAUU	–	–	17.1	26.1
GUAAGUCAUGUAGGAUAUCCGAGGCGAAGCGUUGGAGAAGGACAUGAGGAUCACCCAUGUUCUAGCGUCUGAGUACAGAUGCAG	–	–	29.4	104
